# Screening results deposited in PubChem BioAssay by several laboratories.
# PMI act – activators of human PMI, primary screen, biochemical, fluorescence intensity, near-Km mannose 6-phosphate | 190,000 tested, 0.005% active | Mannose-6-phosphate isomerase (Homo sapiens), P34949 | activation factor at 20 µM | purified human PMI, coupled resazurin fluorescence, 20 min; active compounds read high; 1 = vehicle control, 0 substrate-free wells | AID 1214, 2008;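 active = activation factor of 2 or more at 20 µM, relative to plate controls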
# Target sequence (P34949 whole entry, looked up): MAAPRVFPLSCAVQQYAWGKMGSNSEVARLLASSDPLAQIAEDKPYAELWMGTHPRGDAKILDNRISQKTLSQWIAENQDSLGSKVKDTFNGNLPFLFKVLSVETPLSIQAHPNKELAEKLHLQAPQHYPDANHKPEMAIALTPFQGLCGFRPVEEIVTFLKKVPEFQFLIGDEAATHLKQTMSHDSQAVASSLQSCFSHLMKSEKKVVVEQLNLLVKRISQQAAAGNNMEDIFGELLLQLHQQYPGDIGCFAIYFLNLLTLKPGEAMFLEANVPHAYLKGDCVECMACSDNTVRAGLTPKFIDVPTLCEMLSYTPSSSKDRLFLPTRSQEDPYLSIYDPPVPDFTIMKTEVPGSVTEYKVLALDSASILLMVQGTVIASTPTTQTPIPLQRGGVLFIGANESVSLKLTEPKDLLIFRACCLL
# WT yeast gro inh – growth inhibition of WT strain, primary screen, mitochondrial fusion inhibitor project, WT and mutant strains, chemical genetic; inhibition, % at 10 µM; AID 1362, 2008; mitochondrial fusion phenotypic screen; 190,000 tested, 2.1% active; in the data active = inhibition above about 58%; tested in S. cerevisiae
# L major viab – Leishmania major promastigote growth inhibition, primary screen. Leishmania major promastigotes, resazurin fluorescence viability. inhibition, % at 10 µM. 200,000 tested, 9% active; in the data active = inhibition above about 50%;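 also: promastigotes grown with compound for 44 hours at 28 °C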
# m-calpain inh – inhibitors of pig calpain II, primary screen, biochemical, fluorogenic peptide substrate, 1536-well | purified calpain II, 30 min | inhibition, % at 16 µM | 220,000 tested, 0.37% active | AID 1236, 2008;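 active = inhibition above about 50%, limit read from the data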
# Rad51 HR inh – human RAD51 strand exchange inhibitors, primary screen, biochemical, fluorescence | AID 1385, 2008 | 200,000 tested, 0.085% active | inhibition, % at 10 µM | DNA repair protein RAD51 homolog 1 (Homo sapiens), Q06609 | hRad51 DNA strand exchange, fluorescence dequenching;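 active = inhibition above 40% at the single screening dose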;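 also: 0% = DMSO control wells and 100% = blanks with heterologous ssDNA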
#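 Test system: preformed human Rad51 ssDNA filaments; also added: Donor/quencher-labelled 47-bp dsDNA substrate; doses: 10 µM final, single point; times: 37 °C 15-min filament assembly, 30-min compound preincubation, 15-min exchange; detection: FRET fluorescence dequenching, excitation 485 nm, emission 520 nm; read-out basis: Fluorescence-based percent inhibition, control- and blank-normalised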
# PMI act satM6P – human PMI activators, high substrate, primary screen, biochemical, fluorescence intensity, near-saturating mannose 6-phosphate; coupled PMI enzyme assay, resazurin fluorescence, 20 min; active compounds read high; 1 = untreated enzyme, 0 = substrate-free blank; 190,000 tested, 0.34% active; activation factor at 20 µM; Mannose-6-phosphate isomerase (Homo sapiens), P34949;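 active = activation factor of 2 or more at 20 µM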
#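 assay system = human phosphomannose isomerase with PGI, G6PDH, diaphorase coupling enzymes | quantity = 15 ng/mL PMI | incubation = enzyme reaction with compound 20 min at room temperature | medium = HEPES pH 7.4 buffer with MgCl2 and Tween-20 | compound dosing = one concentration, 20 µM, in 1% DMSO | measured by = Diaphorase-driven resazurin-to-resorufin fluorescence, excitation 544, emission 590 nm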
# * = called active by the depositor; / = not tested or not shown. A selection: hits, their analogues and other compounds. The true share with any hit is near 9.8%.
SMILES,PMI act,WT yeast gro inh,L major viab,m-calpain inh,Rad51 HR inh,PMI act satM6P
O=[N+]([O-])c1ccc(-c2csc3[n+]2CCS3)cc1,1.1,72.1*,-1.1,-4.1,-3.6,1.2
Cc1ccc(Nc2nc(N)nc(CN3CCCCCC3)n2)cc1,1,-8.9,-4.0,15.0,2.1,1.1
O=C(N/N=C/c1cc([N+](=O)[O-])ccc1N1CCCCCC1)c1ccccn1,0.9,-8.5,60.1*,37.7,22.7,0.9
COc1cc2nc(NC(=O)c3ccc(Cl)cc3)[nH]c(=O)c2cc1OC,0.7,-21.3,60.0*,-86.1,-2.5,0.9
Cc1cccc(N2C(=O)c3cccc4c(N5CCCCC5)c([N+](=O)[O-])cc(c34)C2=O)c1C,1,15.6,88.8*,0.0,-2.3,1.1
O=C(CCC(=O)Nc1ccc(Cl)cc1Cl)N/N=C/c1ccc([N+](=O)[O-])o1,1.1,-9.0,100.7*,-3.3,0.3,0.7
C/C(=N\NC(=O)COc1ccc(C(C)(C)C)cc1)c1ccc(N2CCOCC2)cc1,1,28.9,73.8*,-16.6,0.6,1
Cc1ccc2cc(/C=N/Nc3nc4ccccc4[nH]3)c(Cl)nc2c1,1.1,59.2*,11.7,14.8,-1.6,1.1
O=C(Cc1ccccc1)N/N=C/c1ccc2cccc(O)c2n1,0.9,10.6,-6.2,-36.4,4.8,0.6
CC(C)(C)OC(=O)NCCCC[C@H](NC(=O)c1nc[nH]c1C(=O)NC(c1ccccc1)c1ccccc1)C(=O)OC(C)(C)C,0.7,13.9,-5.5,37.0,4.4,0.7
Clc1ccc2c(c1)C(C1=NCCN1)c1ccccc1CS2 (stereo not drawn),1.1,15.5,10.0,24.8,-12.6,1.1
COc1ccc(N(C)C(=O)c2oc(=O)c3ccccc3c2-c2ccc(C)cc2)c(OC)c1,/,/,/,8.2,12.8,/
CCCOc1ccc(C(=O)CCN2CCCCC2)cc1,0.8,-8.5,89.8*,-25.0,-3.6,0.8
COc1cc(/C=N/O)cc(Br)c1OCc1ccc(Cl)cc1,0.9,-18.8,19.3,0.8,6.1,0.8
Cc1[nH]c2ccc(Br)cc2c(=O)c1CN1CCCCC1,1.1,-2.3,8.0,-2.6,-2.8,1
CNc1nc(SC)n(C)c(=O)c1N=O,/,/,/,-12.1,-1.2,/
Cc1cc(NCCC(C)C)n2nc(C)c(-c3ccccc3)c2n1,0.8,71.7*,8.2,10.0,4.5,0.9
Cc1ccc(NC(=S)N(Cc2cccs2)Cc2cc3cc(C)ccc3[nH]c2=O)cc1,0.8,13.9,79.1*,-28.8,/,0.9
CCN1/C(=C2/SC(=S)NC2=O)Sc2ccccc21,0.9,2.0,76.5*,-2.6,5.6,1
CCOc1ccc2[nH]c(=O)c(CN(Cc3cccs3)Cc3nnnn3C(C)(C)C)cc2c1,1,20.1,73.4*,-0.3,1.7,0.9
CN(C)NC(=S)NC1(C)CCS(=O)(=O)C1 (stereo not drawn),/,/,/,-18.0,5.7,/
COC(=O)c1nnn(-c2cc(Cl)cc(Cl)c2)c1C(=O)OC,/,/,/,26.8,11.6,/
O=C(c1cnn(C(=O)c2cccc(S(=O)(=O)N3CCOCC3)c2)c1)c1ccccc1O,1.2,1.2,-2.9,0.9,8.1,1.1
Cc1cc(CNC(=O)c2cccnc2Cl)c2ccccc2n1,0.9,-0.2,0.4,-2.3,1.7,0.9
Cc1[nH][nH]c(=O)c1C(c1c(C)[nH][nH]c1=O)c1cn(Cc2ccccc2Cl)c2ccccc12,0.7,63.5*,28.0,-44.5,11.4,0.5
SMILES,PMI act,WT yeast gro inh,L major viab,m-calpain inh,Rad51 HR inh,PMI act satM6P
C=CCc1ccc(O)c(-c2cc(CC=C)ccc2O)c1,0.8,73.6*,-8.5,-52.2,-4.2,0.8
C/C(=N\NC(=O)CN1CCN(S(=O)(=O)c2ccc(C)cc2)CC1)c1ccc(O)cc1,/,/,/,18.5,/,/
COc1ccc(N(CC(=O)Nc2cccc(SC)c2)S(C)(=O)=O)cc1Cl,1,-4.1,17.0,23.7,4.3,0.9
COc1ccc(NC(=O)COC(=O)c2ccc(O)cc2)c([N+](=O)[O-])c1,1,10.1,-0.6,-7.6,/,0.9
COc1ccc2[nH]c(C)c(C(=O)CN(C)CC3OCCO3)c2c1,/,/,/,-21.9,/,/
Cc1cc(C)nc(N/N=C/C2=C(O)CC(c3ccc(F)cc3)CC2=O)n1 (stereo not drawn),/,/,/,-1.7,15.4,/
CN(C)c1ccc(-c2nc3n(n2)C(c2cccnc2)C2=C(CC(C)(C)CC2=O)N3)cc1 (stereo not drawn),1,46.5,91.7*,5.6,-3.4,1
Cc1sc2ncnc(NCc3cccnc3)c2c1C,1,17.3,5.3,26.1,0.0,1
O=C(O)CCn1cc(C(=O)O)c(-c2ccccc2)n1,/,/,/,14.1,/,/
CC(C)(C)C1CCC(C(=O)OCC(=O)Nc2ccc3[nH]c(=O)[nH]c3c2)CC1 (stereo not drawn),1,0.9,4.5,-40.9,18.8,0.9
Cc1cc(-c2n[nH]c(=S)n2/N=C/c2cc([N+](=O)[O-])ccc2Cl)n[nH]1,0.7,-0.1,84.4*,20.3,-7.2,0.6
C=CCn1c(C)cc(C(=O)COC(=O)/C=C/c2cccc(OC)c2)c1C,0.9,22.2,2.1,11.7,0.3,0.9
Cc1nn2c(NCCCn3ccnc3)cc(C(C)C)nc2c1-c1ccccc1,/,/,/,-2.1,-7.1,/
COc1ccc(C2C(=O)c3ccccc3C2=O)c(OC)c1,1,/,-0.5,3.8,100.3*,0.8
NS(=O)(=O)c1ccc(CNC(=S)Nc2ccc(F)c(Cl)c2)cc1,0.8,8.4,18.1,1.2,16.9,0.9
Clc1ccccc1CSc1nncn1NC/C=C/c1ccccc1,0.8,17.4,0.4,11.9,-7.9,0.9
CCN1CCN(c2cc(C(C)(C)C)nc3c(-c4ccccc4)c(C)nn23)CC1,0.8,94.4*,95.8*,-29.1,4.0,0.9
Cc1cc(C)c2nc(N3CCC(C(=O)N4CCN(C(=O)c5ccco5)CC4)CC3)sc2c1,0.9,15.8,4.7,-7.8,6.6,1
Cc1ccc(-n2nc3c(c2NC(=O)/C=C\c2ccc4c(c2)OCO4)CSC3)cc1,0.9,23.6,92.6*,-110.5,/,0.9
CCOc1cccc(/C=N/NC(=S)Nc2cc(S(=O)(=O)N3CCOCC3)ccc2N2CCOCC2)c1O,1,2.5,84.6*,-97.8,5.3,1
Cc1ccc(-c2ccc(/C=N/n3cnnc3)o2)cc1Cl,0.8,27.3,71.0*,-47.2,-12.5,0.8
